Usually pIC50 stands for the negative decadic logarithm of the IC50, by convention in mol/L. A higher pIC50 goes with a low IC50.

pIC50: −log10 of the molar value. Calls of active or inactive are those of the source. The rule behind the calls is not given here.

This is an account of results in ChEMBL document CHEMBL1914299, “Synthesis and antitumor activity of β-carboline 3-(substituted-carbohydrazide) derivatives” (Bioorg Med Chem, 2011).

In data set [1] the test system is UACC-62. As to the kind of experiment: Antitumor activity against human UACC62 cells by SRB colorimetric assay. Type of data set: functional, cell-based. The method, boiled down:
(§1)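 NCI sulforhodamine B colorimetric growth assay in 96-well plates. Each compound tested at four concentrations in 10-fold dilutions. Doxorubicin as positive control. IC50 taken from concentration–response curves as the concentration giving 50% reduction in cell growth versus untreated control cells.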
(The SRB assay estimates cell density from bound dye.)

The test system of data set [2] is MCF7. As to the kind of experiment: Antitumor activity against human MCF7 cells by SRB colorimetric assay. The data set is classed as functional, cell-based. The method, boiled down: as §1
In data set [3] the test system is NCI-H460. As to the kind of experiment: Antitumor activity against human NCI-H460 cells by SRB colorimetric assay. Type of data set: functional, cell-based. The method, boiled down: as §1
In data set [4] the test system is K562. As to the kind of experiment: Antitumor activity against human K562 cells by SRB colorimetric assay. The data set is classed as functional, cell-based. The method, boiled down:
as §1

For data set [5], the system named is OVCAR. As to the kind of experiment: Antitumor activity against human OVCAR cells by SRB colorimetric assay. The data set is classed as functional, cell-based. In a few lines: as §1
Data set [6] can be described thus: Antitumor activity against human PCO3 cells by SRB colorimetric assay. Type of data set: functional, cell-based. The method, boiled down:
as §1

Data set [7] deals with HT-29. As to the kind of experiment: Antitumor activity against human HT-29 cells by SRB colorimetric assay. The data set is classed as functional, cell-based. The method, boiled down:
as §1

Data set [8] has as its system 786-0. As to the kind of experiment: Antitumor activity against human 786-0 cells by SRB colorimetric assay. The data set is classed as functional, cell-based. The method, boiled down: as §1
Data set [9] deals with Mus musculus. As to the kind of experiment: Acute toxicity in BALB/c mouse at 30 mg/kg, ip. Also noted: dose 30 mg/kg, route intraperitoneal. The data set is classed as organism-based. As to conditions: in vivo.
The subject of data set [10] is Mus musculus. As to the kind of experiment: Antiinflammatory activity in mouse Ehrlich Ascitic tumor xenografted BALB/c mouse assessed as reduction in paw edema at 30 mg/kg, ip administered every 3 days for 15 days by plethysmograph analysis. Details: dose 30 mg/kg. Type of data set: functional, organism-based. In a few lines:
(§2)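 Ehrlich tumor cells collected from ascitic fluid and counted by Trypan blue exclusion, viability above 90%. Cells diluted in 0.9% PBS to […]. Injected sub-plantar into right hind paw of Balb/C mice (20–35 g), 2.5 × 10⁶ viable cells. Compound given ip every 3 days over 15 days, vehicle 0.9% saline, 5-fluorouracil 10 mg/kg as positive control. Paw volume measured by plethysmometer every 3 days until sacrifice on day 15.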

The subject of data set [11] is Mus musculus. As to the kind of experiment: Antitumor activity against mouse Ehrlich Ascitic tumor xenografted in BALB/c mouse assessed as reduction of tumor volume in paw at 10 mg/kg, ip administered every 3 days for 15 days measured on day 9 by plethysmograph analysis. Details: dose 10 mg/kg. Type of data set: functional, organism-based.
Data set [12] has as its system Mus musculus. As to the kind of experiment: Antitumor activity against mouse Ehrlich Ascitic tumor xenografted in BALB/c mouse assessed as reduction of tumor volume in paw at 30 mg/kg, ip administered every 3 days for 15 days measured on day 9 by plethysmograph analysis. The data set is classed as functional, organism-based. Details: dose 30 mg/kg. In a few lines: as §2

Data set [13] deals with Mus musculus. As to the kind of experiment: Antitumor activity against mouse Ehrlich Ascitic tumor xenografted in BALB/c mouse assessed as reduction in paw edema at 30 mg/kg, ip administered every 3 days for 15 days measured on day 12 and day 15 by plethysmograph analysis. Type of data set: functional, organism-based. Details: dose 30 mg/kg. The method, boiled down: as §2

As to `CN(C)c1ccc(/C=N/NC(=O)c2cc3c([nH]c4ccccc43)c(-c3cccc([N+](=O)[O-])c3)n2)cc1`, the pIC50 in data set [1] was 5.87; in data set [2], 6.20; in data set [3], 5.68; in [4] it was 6.62; in data set [5], 6.72; in [6], 5.38. Further, the pIC50 in data set [7] is 5.01; in [8] it was 7.40. Further, in data set [9], the Activity result was “Non-toxic”. The outcome in [10], in [11], in data set [12] and in data set [13] was Active.
